Results as given in ChEMBL document CHEMBL1137356, “Tricyclic imidazoline derivatives as potent and selective adenosine A1 receptor antagonists” (J Med Chem, 2006).
Values after ≈ are worked out from the molar mass of the structure shown. Each block holds one compound with its values, some of them ahead of it.

Key:
[1] = biological target: Adenosine receptor A2a (Rattus norvegicus) (UniProt P30543); assay: Displacement of [3H]ZM-241385 from adenosine A2A receptor in rat striatal membrane at 10 uM relative to control; format: cell membranes; settings: Striatum
Chain of Adenosine receptor A2a (Rattus norvegicus) (P30543 whole entry): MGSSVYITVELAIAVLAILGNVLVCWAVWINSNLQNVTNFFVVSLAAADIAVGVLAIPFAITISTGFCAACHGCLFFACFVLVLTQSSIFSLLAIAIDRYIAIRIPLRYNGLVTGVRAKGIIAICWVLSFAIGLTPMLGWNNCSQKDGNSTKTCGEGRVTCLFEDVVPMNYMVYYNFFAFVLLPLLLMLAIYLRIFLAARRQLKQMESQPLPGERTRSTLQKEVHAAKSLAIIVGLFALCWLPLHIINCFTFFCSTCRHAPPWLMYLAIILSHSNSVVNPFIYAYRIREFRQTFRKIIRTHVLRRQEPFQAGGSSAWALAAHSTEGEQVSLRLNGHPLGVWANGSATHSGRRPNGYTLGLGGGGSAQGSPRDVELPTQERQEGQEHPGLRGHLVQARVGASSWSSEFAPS

[2] = biological target: T1, Adenosine receptor A1 (Rattus norvegicus, UniProt P25099); assay: Displacement of [3H]DPCPX from adenosine A1 receptor in rat cerebral cortex; format: tissue-based
T1 sequence (P25099 whole entry): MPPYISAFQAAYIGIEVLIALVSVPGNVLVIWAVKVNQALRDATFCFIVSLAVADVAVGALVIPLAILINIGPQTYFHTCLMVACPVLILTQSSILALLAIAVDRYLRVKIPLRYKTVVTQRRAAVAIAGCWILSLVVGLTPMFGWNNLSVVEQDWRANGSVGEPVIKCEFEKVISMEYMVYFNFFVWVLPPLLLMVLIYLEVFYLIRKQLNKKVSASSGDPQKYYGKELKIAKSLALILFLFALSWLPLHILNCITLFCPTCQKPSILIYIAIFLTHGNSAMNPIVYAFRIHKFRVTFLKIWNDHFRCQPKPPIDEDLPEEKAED
Procedure, shortened: (§1)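 Rat brain membranes (cerebral cortex for A1, striatum for A2A) homogenized in 10 mM EDTA/10 mM Na-HEPES pH 7.4 with protease inhibitors, washed, stored at -80 °C. 40-70 µg protein incubated in triplicate with radioligand plus seven competitor concentrations in HEPES/EDTA buffer with 2 units/mL adenosine deaminase, 2.5 h, 21 °C. A1: [3H]DPCPX 2 nM, nonspecific with 10 µM NECA; A2A: [3H]ZM241385 0.5-1.2 nM, nonspecific with 10 µM XAC. GF/C filtration; single-site fit, Cheng-Prusoff Ki.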

[3] = test system: Rattus norvegicus; assay: Sodium excretion level in po dosed rat diuresis model; format: ADME, organism-based
Procedure, shortened: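 Rats held in metabolic cages and dosed by gavage as 0.5% cmc suspension at several doses; urine collected for 4 h and sodium excretion (UNaV) measured.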

[4] = Oral bioavailability in rat at 1 mg/kg, iv and po; format: ADME, organism-based; settings: in vivo
Procedure, shortened: (§2)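 Rats given 1 mg/kg orally and intravenously to obtain pharmacokinetic parameters.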

[5] = Clearance in rat at 1 mg/kg, po; format: ADME, organism-based; parameters: dose 1 mg/kg, route oral; settings: in vivo; procedure, shortened: as §2
[6] = (§3) AUC(last) in rat at 1 mg/kg, po; format: ADME, organism-based, Plasma; parameters: time 0 - last, dose 1 mg/kg, route oral; settings: plasma; procedure, shortened: as §2
[7] = test system: Rattus norvegicus; assay: Volume of distribution in rat at 1 mg/kg, po; format: ADME, organism-based; parameters: dose 1 mg/kg, route oral; settings: in vivo; procedure, shortened: as §2
[8] = Half life in rat 1 mg/kg, po; format: ADME, organism-based; parameters: dose 1 mg/kg, route oral; settings: in vivo; procedure, shortened: as §2
[9] = biological target: T2, Adenosine receptor A1 (Homo sapiens, UniProt P30542); assay: Displacement of [125I]ABA from human adenosine A1 receptor
T2 sequence (P30542 whole entry): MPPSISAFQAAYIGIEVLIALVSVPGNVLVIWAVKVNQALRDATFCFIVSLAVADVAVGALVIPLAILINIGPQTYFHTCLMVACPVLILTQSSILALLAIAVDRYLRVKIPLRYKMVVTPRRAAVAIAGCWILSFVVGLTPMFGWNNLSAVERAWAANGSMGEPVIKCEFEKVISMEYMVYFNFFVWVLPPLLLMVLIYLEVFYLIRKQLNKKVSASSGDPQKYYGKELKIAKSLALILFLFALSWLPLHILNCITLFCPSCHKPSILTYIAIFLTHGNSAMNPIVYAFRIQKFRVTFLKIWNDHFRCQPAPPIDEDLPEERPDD

[10] = biological target: Adenosine receptor A2a (Homo sapiens, UniProt P29274); assay: Displacement of [125I]ZM-241385 from human adenosine A2A receptor
Chain of Adenosine receptor A2a (Homo sapiens, UniProt P29274) (P29274 whole entry): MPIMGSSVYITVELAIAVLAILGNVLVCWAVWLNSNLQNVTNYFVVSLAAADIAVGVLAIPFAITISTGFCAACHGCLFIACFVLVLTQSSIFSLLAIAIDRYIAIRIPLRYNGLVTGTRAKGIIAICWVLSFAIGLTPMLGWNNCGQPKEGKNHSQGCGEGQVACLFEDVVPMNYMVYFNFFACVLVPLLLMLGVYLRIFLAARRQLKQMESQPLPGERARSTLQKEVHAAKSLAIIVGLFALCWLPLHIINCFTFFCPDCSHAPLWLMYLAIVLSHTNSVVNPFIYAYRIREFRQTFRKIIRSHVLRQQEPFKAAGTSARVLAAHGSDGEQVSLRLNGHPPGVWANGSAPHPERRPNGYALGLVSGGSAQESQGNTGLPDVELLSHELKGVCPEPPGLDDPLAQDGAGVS

[11] = biological target: T3, Adenosine receptor A2b (Homo sapiens, UniProt P29275); assay: Displacement of [125I]3-(4-aminobenzyl)-8-phenyloxyacetate-1-propyl-xanthine from human adenosine A2B receptor
T3 sequence (P29275 whole entry): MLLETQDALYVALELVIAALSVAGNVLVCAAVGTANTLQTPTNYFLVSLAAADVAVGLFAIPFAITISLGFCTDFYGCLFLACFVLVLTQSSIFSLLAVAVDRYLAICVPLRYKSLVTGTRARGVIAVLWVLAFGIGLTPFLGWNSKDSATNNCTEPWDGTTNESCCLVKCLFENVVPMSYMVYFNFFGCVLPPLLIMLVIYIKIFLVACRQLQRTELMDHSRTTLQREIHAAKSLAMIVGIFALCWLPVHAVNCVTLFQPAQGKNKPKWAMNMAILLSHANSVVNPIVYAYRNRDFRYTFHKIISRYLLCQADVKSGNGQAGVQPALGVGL

[12] = biological target: T4, Adenosine receptor A3 (Homo sapiens, UniProt P0DMS8); assay: Displacement of [125I]ABA from human adenosine A3 receptor
T4 sequence (P0DMS8 whole entry): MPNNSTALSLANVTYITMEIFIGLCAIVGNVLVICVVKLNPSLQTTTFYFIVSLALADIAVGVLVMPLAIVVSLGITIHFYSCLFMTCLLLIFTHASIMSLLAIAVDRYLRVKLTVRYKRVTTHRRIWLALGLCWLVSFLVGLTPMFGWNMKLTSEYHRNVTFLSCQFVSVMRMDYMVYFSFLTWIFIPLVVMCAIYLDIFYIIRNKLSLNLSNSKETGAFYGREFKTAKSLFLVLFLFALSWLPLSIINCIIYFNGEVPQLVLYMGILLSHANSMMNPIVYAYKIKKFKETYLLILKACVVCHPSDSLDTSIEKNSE

[13] = biological target: Adenosine receptors; A1 & A2a (Homo sapiens) (UniProt P30542+P29274); assay: Selectivity for human adenosine A1 receptor over adenosine A2A receptor; format: protein assay
Chain of Adenosine receptors; A1 & A2a (Homo sapiens) (P29274 whole entry, looked up, one chain of several): as the sequence (P29274 whole entry) above

[14] = biological target: Adenosine receptors; A1 & A2b (Homo sapiens) (UniProt P30542+P29275); assay: Selectivity for human adenosine A1 receptor over adenosine A2B receptor; format: protein assay
[15] = Aqueous solubility of the compound; format: physicochemical
[16] = biological target: T1, Adenosine receptor A1; assay: Intrinsic activity at adenosine A1 receptor assessed as blockade of CPA in isolated spontaneously beating rat atria; format: functional; settings: read-out: pA2 (converted)
[17] = biological target: Adenosine receptor A2a (Rattus norvegicus, UniProt P30543); assay: Displacement of [3H]ZM-241385 from adenosine A2A receptor in rat striatal membrane; format: cell membranes, Striatum; procedure, shortened: as §1
Chain of Adenosine receptor A2a (Rattus norvegicus, UniProt P30543) (P30543 whole entry): as the sequence (P30543 whole entry) above

[18] = test system: Rattus norvegicus; assay: as §3; format: ADME, organism-based, Plasma; parameters: time 0 - last, dose 1 mg/kg, route oral; settings: in vivo; procedure, shortened: as §2

- Activity [1]: 84%
SMILES: CCCN1C(=O)N2C[C@@H](Cc3ccccc3)N=C2c2[nH]c(C34CCC(O)(CC3)CC4)nc21

- Ki [2]: 51 nM
SMILES: CCCN1C(=O)N2C(=NC[C@H]2C)c2[nH]c(C34CCC(O)(CC3)CC4)nc21

- Activity [1]: 90%
SMILES: CCC[C@@H]1CN2C(=O)N(CCC)c3[nH]c(C45CCC(O)(CC4)CC5)nc3C2=N1

- bioavailability [4]: 99%
- CL/F [5]: 1.6 mL/min/kg
- AUC(0-t) [6]: 10000 ng·h/mL
- Vdss [7]: 0.3 L/kg
- half-life [8]: 3.1 h
SMILES: CCCn1c(=O)c2nc(C34CCC(CCC(=O)O)(CC3)CC4)[nH]c2n(CCC)c1=O.Cl
- ED50 [3]: 0.01 mg/kg

- Activity [1]: 48%
SMILES: CCCN1C(=O)N2C[C@@H](CC)N=C2c2[nH]c(C34CCC(C(=O)O)(CC3)CC4)nc21

- Ki [9]: 45 nM
- Ki [10]: 18000 nM
- Ki [11]: 3100 nM
- Ki [12]: > 10000 nM
SMILES: CCCN1C(=O)N2C[C@@H](C(C)C)N=C2c2[nH]c(C34CCC(CCC(=O)O)(CC3)CC4)nc21 [listing 1 of 2 here]

- Ratio Ki [13]: 46
- Ratio Ki [14]: 57
SMILES: CCCN1C(=O)N2C[C@@H](C(C)C)N=C2c2[nH]c(C34CCC(O)(CC3)CC4)nc21 [listing 1 of 2 here]

- Activity [1]: 79%
SMILES: CCCN1C(=O)N2C[C@@H](c3ccccc3)N=C2c2[nH]c(C34CCC(O)(CC3)CC4)nc21

- Activity [1]: 80%
- Ki [2]: > 250 nM
SMILES: CCCN1C(=O)N2C[C@H](CC)N=C2c2[nH]c(C34CCC(C(=O)O)(CC3)CC4)nc21

- solubility [15]: 100 mg/mL
- bioavailability [4]: 84%
- CL/F [5]: 18 mL/min/kg
- AUC(0-t) [6]: 800 ng·h/mL
- Vdss [7]: 4.1 L/kg
- half-life [8]: 3.8 h
SMILES: CCCN1C(=O)N2C[C@@H](CC)N=C2c2[nH]c(C34CCC(O)(CC3)CC4)nc21.Cl
- ED50 [3]: 0.01 mg/kg

- Ratio Ki [13]: 275
- Ratio Ki [14]: 215
SMILES: CCCn1c(=O)c2nc(C34CCC(O)(CC3)CC4)[nH]c2n(CCC)c1=O

- Activity [1]: 83%
- Ki [9]: 35 nM
- Ki [10]: > 10000 nM
- Ki [11]: 1900 nM
- Ki [12]: > 10000 nM
- Ratio Ki [13]: > 280
- Ratio Ki [14]: 54
SMILES: CCCN1C(=O)N2C[C@@H](CC)N=C2c2[nH]c(C34CCC(CCC(=O)O)(CC3)CC4)nc21

- bioavailability [4]: 54%
- CL/F [5]: 21 mL/min/kg
- AUC(0-t) [6]: 810 ng·h/mL
- Vdss [7]: 1.7 L/kg
- half-life [8]: 2.9 h
SMILES: CCCN1C(=O)N2C[C@@H](C(C)C)N=C2c2[nH]c(C34CCC(O)(CC3)CC4)nc21.Cl
- ED50 [3]: 0.01 mg/kg

- Ratio Ki [13]: 200
- Ratio Ki [14]: 26
SMILES: CCCN1C(=O)N2C[C@@H](CC)N=C2c2[nH]c(C34CCC(O)(CC3)CC4)nc21 [listing 1 of 2 here]

- Kb [16]: 0.126 nM
- Ki [17]: 1100 nM
- Ki [2]: 4 nM
- Ki [9]: 35 nM
- Ki [10]: 1600 nM
- Ki [11]: 2000 nM
- Ki [12]: > 10000 nM
SMILES: CCCN1C(=O)N2C[C@@H](C(C)C)N=C2c2[nH]c(C34CCC(O)(CC3)CC4)nc21 [listing 2 of 2 here]

- bioavailability [4]: 77%
- AUC [18]: 2600 ng·h/mL
- Vdss [7]: 0.9 L/kg
- half-life [8]: 3.1 h
SMILES: CCCN1C(=O)N2C[C@@H](C(C)C)N=C2c2[nH]c(C34CCC(CCC(=O)O)(CC3)CC4)nc21.Cl
- ED50 [3]: 0.01 mg/kg

- Activity [1]: 77%
- Ki [2]: > 100 nM
SMILES: CCCN1C(=O)N2CCN=C2c2[nH]c(C34CCC(O)(CC3)CC4)nc21

- Kb [16]: 0.158 nM
- Ki [2]: 1 nM
- Ki [10]: 6400 nM
- Ki [11]: 90 nM
- Ki [12]: > 10000 nM
SMILES: CCCn1c(=O)c2[nH]c(C34CCC(CCC(=O)O)(CC3)CC4)nc2n(CCC)c1=O [TONAPOFYLLINE]

- Activity [1]: 74%
- Ratio Ki [13]: 400
- Ratio Ki [14]: 69
SMILES: CCCN1C(=O)N2C[C@@H](C(C)C)N=C2c2[nH]c(C34CCC(CCC(=O)O)(CC3)CC4)nc21 [listing 2 of 2 here]

- Ki [2]: 69 nM
SMILES: CCCN1C(=O)N2C(=NC[C@@H]2C)c2[nH]c(C34CCC(O)(CC3)CC4)nc21

- Ki [2]: > 250 nM
SMILES: CCCN1C(=O)N2CC[C@@H](CC)N=C2c2[nH]c(C34CCC(O)(CC3)CC4)nc21

- Ki [2]: > 250 nM
SMILES: CCCN1C(=O)N2CC[C@@H](C)N=C2c2[nH]c(C34CCC(O)(CC3)CC4)nc21

- solubility [15]: 0.1 mg/mL (≈ 277 µM)
- Ki [2]: 0.6 nM
- Ki [9]: 2 nM
- Ki [10]: 550 nM
- Ki [11]: 430 nM
- Ki [12]: > 1000 nM
SMILES: CCCn1c(=O)c2[nH]c(C34CCC(O)(CC3)CC4)nc2n(CCC)c1=O

- Activity [1]: 32%
- Ki [9]: 60 nM
- Ki [11]: 2200 nM
- Ratio Ki [14]: 37
SMILES: CCCN1C(=O)N2C[C@@H](C)N=C2c2[nH]c(C34CCC(O)(CC3)CC4)nc21

- Activity [1]: 91%
- Ki [2]: 14 nM
SMILES: CCCN1C(=O)N2C[C@H](C(C)CC)N=C2c2[nH]c(C34CCC(O)(CC3)CC4)nc21 (stereo partly specified)

- Activity [1]: 97%
- Ki [2]: 170 nM
SMILES: CCCN1C(=O)N2C[C@@H](CC(C)C)N=C2c2[nH]c(C34CCC(O)(CC3)CC4)nc21

- Activity [1]: 70%
- Ki [2]: > 100 nM
SMILES: CCCN1C(=O)N2C[C@H](CC)N=C2c2[nH]c(C34CCC(O)(CC3)CC4)nc21

- Kb [16]: 1.32 nM
- Ki [17]: 2700 nM
- Ki [2]: 6 nM
- Ki [9]: 22 nM
- Ki [10]: 4400 nM
- Ki [11]: 580 nM
- Ki [12]: > 10000 nM
SMILES: CCCN1C(=O)N2C[C@@H](CC)N=C2c2[nH]c(C34CCC(O)(CC3)CC4)nc21 [listing 2 of 2 here]
